# How the values were obtained:
# [1] = target: 5-hydroxytryptamine receptor 6 (Homo sapiens, UniProt P50406); experiment: Binding affinity against human cloned 5-hydroxytryptamine 6 receptor in HeLa cells using [3H]LSD; assay type: cell-based
# Method in brief: (§1)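 Radioligand binding at human cloned receptors; cell hosts and radioligands as listed per line: 5-HT1A, 5-HT2A, 5-HT2B, 5-HT2C and 5-HT7 in HEK 293 cells; 5-HT1B, 5-HT1D, 5-HT1E, 5-HT1F, D2 and D3 in CHO cells; 5-HT6 in HeLa cells. Values are the mean of at least two determinations, each within 0.2 log unit of the mean.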
# Homo sapiens = species on record: Homo sapiens; experiment: Selectivity for 5-HT6 receptors with respect to the 5-HT1A, 5-HT1B, 5-HT1D, 5-HT1E, 5-HT1F, 5-HT2A, 5-HT2B, 5-HT2C, 5-HT4, 5-HT7, Alpha-1B, D2, D3 receptors.
# [2] = target: T1, 5-hydroxytryptamine receptor 1A (Homo sapiens, UniProt P08908); experiment: Compound was tested for its binding affinity against 5-hydroxytryptamine 1A receptor in human cloned receptors in HEK 293 cells using [3H]8-OH-DPAT; assay type: cell-based, HEK293; method in brief: as §1
# T1 sequence (P08908 whole entry): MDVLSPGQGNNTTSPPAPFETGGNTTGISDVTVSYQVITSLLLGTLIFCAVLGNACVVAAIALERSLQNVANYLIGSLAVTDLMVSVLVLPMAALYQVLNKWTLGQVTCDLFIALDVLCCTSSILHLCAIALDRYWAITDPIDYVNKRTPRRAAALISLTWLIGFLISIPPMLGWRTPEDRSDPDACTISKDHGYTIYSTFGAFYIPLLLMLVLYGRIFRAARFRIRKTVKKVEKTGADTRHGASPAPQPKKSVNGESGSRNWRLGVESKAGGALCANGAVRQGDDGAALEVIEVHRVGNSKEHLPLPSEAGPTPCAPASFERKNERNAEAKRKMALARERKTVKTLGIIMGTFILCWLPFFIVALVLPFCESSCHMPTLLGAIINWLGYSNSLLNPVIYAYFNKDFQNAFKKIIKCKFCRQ
# [3] = target: 5-hydroxytryptamine receptor 1B (Homo sapiens, UniProt P28222); experiment: Compound was tested for its binding affinity against human cloned 5-hydroxytryptamine 1B receptor in CHO cells using [3H]5-HT; assay type: cell-based; method in brief: as §1
# [4] = target: 5-hydroxytryptamine receptor 1D (Homo sapiens, UniProt P28221); experiment: Compound was tested for its binding affinity against human cloned 5-hydroxytryptamine 1D receptor in CHO cells using [3H]5-HT; assay type: cell-based; method in brief: as §1
# [5] = target: 5-hydroxytryptamine receptor 1E (Homo sapiens, UniProt P28566); experiment: Compound was tested for its binding affinity against cloned human 5-hydroxytryptamine 1E receptor in CHO cells using [3H]-5-HT; assay type: cell-based; method in brief: as §1
# [6] = target: 5-hydroxytryptamine receptor 2A (Homo sapiens, UniProt P28223); experiment: Compound was tested for its binding affinity against 5-hydroxytryptamine 2A receptor in human cloned receptors in HEK 293 cells using [3H]ketanserin; assay type: cell-based, HEK293; method in brief: as §1
# [7] = target: T2, 5-hydroxytryptamine receptor 1F (Homo sapiens, UniProt P30939); experiment: Compound was tested for its binding affinity against 5-hydroxytryptamine 1F receptor in human cloned receptors in CHO cells using [3H]5-HT; assay type: cell-based; method in brief: as §1
# T2 sequence (P30939 whole entry): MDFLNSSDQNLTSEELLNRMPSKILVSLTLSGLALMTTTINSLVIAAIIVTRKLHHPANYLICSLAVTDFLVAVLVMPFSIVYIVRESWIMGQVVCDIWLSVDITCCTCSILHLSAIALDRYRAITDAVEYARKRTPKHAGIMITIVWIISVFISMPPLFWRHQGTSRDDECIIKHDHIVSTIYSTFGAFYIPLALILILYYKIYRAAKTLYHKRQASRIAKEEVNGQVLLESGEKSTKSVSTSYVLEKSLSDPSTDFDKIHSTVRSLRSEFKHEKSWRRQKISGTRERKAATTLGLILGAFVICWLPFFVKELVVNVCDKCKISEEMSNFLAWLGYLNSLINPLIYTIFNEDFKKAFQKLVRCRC
# [8] = target: 5-hydroxytryptamine receptor 2B (Homo sapiens, UniProt P41595); experiment: Compound was tested for its binding affinity against cloned human 5-hydroxytryptamine 2B receptor in HEK 293 cells using [3H]5-HT; assay type: cell-based, HEK293; method in brief: as §1
# [9] = target: 5-hydroxytryptamine receptor 4 (Homo sapiens, UniProt Q13639); experiment: Compound was tested for its binding affinity against 5-hydroxytryptamine 4 receptor
# [10] = target: 5-hydroxytryptamine receptor 7 (Homo sapiens, UniProt P34969); experiment: Compound was tested for its binding affinity against human cloned 5-hydroxytryptamine 7 receptor in HEK 293 cells using [3H]5-CT; assay type: cell-based, HEK293; method in brief: as §1
# [11] = target: T3, Alpha-1B adrenergic receptor (Homo sapiens, UniProt P35368); experiment: Compound was tested for its binding affinity against Alpha-1B adrenergic receptor
# T3 sequence (P35368 whole entry): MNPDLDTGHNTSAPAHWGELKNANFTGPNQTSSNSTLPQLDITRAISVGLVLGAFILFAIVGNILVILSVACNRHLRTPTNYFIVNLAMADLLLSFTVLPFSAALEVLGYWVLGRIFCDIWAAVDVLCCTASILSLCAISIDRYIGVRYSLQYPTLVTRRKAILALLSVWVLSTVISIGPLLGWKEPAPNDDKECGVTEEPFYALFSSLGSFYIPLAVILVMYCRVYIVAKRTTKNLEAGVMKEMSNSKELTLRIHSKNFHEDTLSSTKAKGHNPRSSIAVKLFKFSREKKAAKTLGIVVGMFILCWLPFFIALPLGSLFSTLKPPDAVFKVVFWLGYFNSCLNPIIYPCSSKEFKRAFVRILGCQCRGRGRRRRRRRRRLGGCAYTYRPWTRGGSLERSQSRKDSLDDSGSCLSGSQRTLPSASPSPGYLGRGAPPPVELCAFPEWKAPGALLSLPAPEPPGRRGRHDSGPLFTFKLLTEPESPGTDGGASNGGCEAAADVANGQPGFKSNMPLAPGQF
# D(3) dopamine receptor = D(3) dopamine receptor (Homo sapiens, UniProt P35462); experiment: Compound was tested for its binding affinity against Dopamine receptor D3 in human cloned receptors in CHO cells using [125 I]iodosulpride; assay type: cell-based; method in brief: as §1
# D(2) dopamine receptor = D(2) dopamine receptor (Homo sapiens, UniProt P14416); experiment: Compound was tested for its binding affinity against Dopamine receptor D2 in human cloned receptors in CHO cells using [125 I]iodosulpride; assay type: cell-based; method in brief: as §1
# [12] = target: T4, 5-hydroxytryptamine receptor 2C (Homo sapiens, UniProt P28335); experiment: Compound was tested for its binding affinity against human cloned 5-hydroxytryptamine 2C receptor in HEK 293 cells using [3H]mesulergine; assay type: cell-based, HEK293; method in brief: as §1
# T4 sequence (P28335 whole entry): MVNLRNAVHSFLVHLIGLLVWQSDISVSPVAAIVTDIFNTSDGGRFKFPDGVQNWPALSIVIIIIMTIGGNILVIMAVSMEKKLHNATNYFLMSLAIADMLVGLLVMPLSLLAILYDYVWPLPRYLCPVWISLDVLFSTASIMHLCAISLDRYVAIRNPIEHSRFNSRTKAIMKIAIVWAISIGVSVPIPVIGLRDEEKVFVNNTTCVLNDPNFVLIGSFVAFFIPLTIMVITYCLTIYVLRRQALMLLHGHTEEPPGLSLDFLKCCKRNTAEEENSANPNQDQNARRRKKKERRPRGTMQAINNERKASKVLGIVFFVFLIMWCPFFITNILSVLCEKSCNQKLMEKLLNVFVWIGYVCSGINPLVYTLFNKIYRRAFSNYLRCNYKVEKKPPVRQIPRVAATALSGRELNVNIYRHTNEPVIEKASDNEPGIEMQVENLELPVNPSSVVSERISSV
# [13] = target: T3, Alpha-1B adrenergic receptor; experiment: Compound was tested for its binding affinity against adrenergic Alpha-1B adrenergic receptor
# Cytochrome P450 1A2 = target: T5, Cytochrome P450 1A2 (Homo sapiens, UniProt P05177); experiment: Inhibition of human cytochrome P450 1A2 activity as caffeine N3 demethylation (500 uM); assay type: ADME
# T5 sequence (P05177 whole entry): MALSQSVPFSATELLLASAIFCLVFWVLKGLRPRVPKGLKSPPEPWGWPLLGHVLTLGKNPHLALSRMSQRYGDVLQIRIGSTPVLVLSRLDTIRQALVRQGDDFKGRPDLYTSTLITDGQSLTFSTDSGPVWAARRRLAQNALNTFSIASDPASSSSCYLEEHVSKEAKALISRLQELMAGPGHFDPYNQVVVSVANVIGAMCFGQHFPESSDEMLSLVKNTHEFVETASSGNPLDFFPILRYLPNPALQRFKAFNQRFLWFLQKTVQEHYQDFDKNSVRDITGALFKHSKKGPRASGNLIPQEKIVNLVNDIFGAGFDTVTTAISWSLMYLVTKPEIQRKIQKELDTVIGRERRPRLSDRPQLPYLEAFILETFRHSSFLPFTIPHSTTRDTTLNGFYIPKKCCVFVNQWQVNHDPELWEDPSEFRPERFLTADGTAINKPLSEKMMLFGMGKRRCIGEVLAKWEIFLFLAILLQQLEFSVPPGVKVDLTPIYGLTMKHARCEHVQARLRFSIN
# Method in brief: (§2)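 Heterologously expressed human CYP isoforms in isoform-selective assays, with substrate at its Km. CYP1A2: caffeine N3-demethylation (500 μM). CYP2C9: tolbutamide methylhydroxylation (100 μM). CYP2C19: S-mephenytoin 4-hydroxylation (100 μM). CYP2D6: bufuralol 1'-hydroxylation (10 μM). CYP3A4: total cyclosporin oxidation (1 μM). IC50 is the mean of duplicate determinations, agreeing within 10%.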
# Cytochrome P450 2C19 = Cytochrome P450 2C19 (Homo sapiens, UniProt P33261); experiment: Inhibition of human cytochrome P450 2C19 as S-mephenytoin-4-hydroxylation (100 uM); assay type: ADME; method in brief: as §2
# Cytochrome P450 2C9 = Cytochrome P450 2C9 (Homo sapiens, UniProt P11712); experiment: Inhibitory potential of human cytochrome P450 2C9 as Tolbutamide methylhydroxylation (100 uM); assay type: ADME; method in brief: as §2
# Cytochrome P450 2D6 = Cytochrome P450 2D6 (Homo sapiens, UniProt P10635); experiment: Inhibition of human cytochrome P450 2D6 as bufuralol 1''-hydroxylation (10 uM); assay type: ADME; method in brief: as §2
# Cytochrome P450 3A4 = Cytochrome P450 3A4 (Homo sapiens, UniProt P08684); experiment: Inhibition of human cytochrome P450 3A4 as total cyclosporin oxidation (1 uM); assay type: ADME
# Method in brief: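 Heterologously expressed human CYP isoforms in isoform-selective assays, with substrate at its Km. CYP1A2: caffeine N3-demethylation (500 μM). CYP2C9: tolbutamide methylhydroxylation (100 μM). CYP2C19: S-mephenytoin 4-hydroxylation (100 μM). CYP2D6: bufuralol 1'-hydroxylation (10 μM). CYP3A4: total cyclosporin oxidation (1 μM).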
# Chain of 5-hydroxytryptamine receptor 1B (P28222 whole entry): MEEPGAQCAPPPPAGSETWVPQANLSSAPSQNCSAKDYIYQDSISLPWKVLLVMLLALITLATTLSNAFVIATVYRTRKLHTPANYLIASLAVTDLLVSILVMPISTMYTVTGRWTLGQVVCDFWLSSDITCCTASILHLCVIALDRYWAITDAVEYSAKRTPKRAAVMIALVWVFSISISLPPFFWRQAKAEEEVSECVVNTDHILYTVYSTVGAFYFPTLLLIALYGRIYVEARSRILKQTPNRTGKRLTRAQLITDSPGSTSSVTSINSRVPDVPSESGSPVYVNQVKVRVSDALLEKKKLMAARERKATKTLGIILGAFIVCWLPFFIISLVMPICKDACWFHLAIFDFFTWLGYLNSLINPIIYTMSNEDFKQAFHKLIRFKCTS
# Chain of 5-hydroxytryptamine receptor 1E (P28566 whole entry): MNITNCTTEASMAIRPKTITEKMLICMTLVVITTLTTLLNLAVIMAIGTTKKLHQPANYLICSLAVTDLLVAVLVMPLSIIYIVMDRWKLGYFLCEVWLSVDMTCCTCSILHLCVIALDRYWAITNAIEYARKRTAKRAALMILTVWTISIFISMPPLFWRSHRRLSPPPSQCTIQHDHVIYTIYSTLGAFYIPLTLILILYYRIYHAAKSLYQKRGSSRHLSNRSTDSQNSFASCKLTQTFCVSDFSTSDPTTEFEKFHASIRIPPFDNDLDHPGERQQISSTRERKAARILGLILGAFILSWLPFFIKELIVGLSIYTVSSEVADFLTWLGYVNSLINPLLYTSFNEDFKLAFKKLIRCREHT
# Chain of 5-hydroxytryptamine receptor 2B (P41595 whole entry): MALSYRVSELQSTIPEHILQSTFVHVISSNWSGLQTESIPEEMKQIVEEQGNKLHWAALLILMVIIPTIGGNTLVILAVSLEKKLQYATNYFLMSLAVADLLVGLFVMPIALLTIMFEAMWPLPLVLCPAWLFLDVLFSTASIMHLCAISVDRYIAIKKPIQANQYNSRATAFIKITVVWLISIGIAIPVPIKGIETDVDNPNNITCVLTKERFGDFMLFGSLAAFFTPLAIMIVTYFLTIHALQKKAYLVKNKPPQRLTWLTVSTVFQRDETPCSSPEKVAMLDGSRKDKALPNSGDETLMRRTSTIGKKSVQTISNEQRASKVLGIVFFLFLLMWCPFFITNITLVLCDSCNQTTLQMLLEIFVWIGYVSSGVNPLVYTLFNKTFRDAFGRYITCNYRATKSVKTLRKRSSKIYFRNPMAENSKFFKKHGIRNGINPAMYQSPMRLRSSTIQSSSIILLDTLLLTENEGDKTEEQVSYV
# Chain of 5-hydroxytryptamine receptor 6 (P50406 whole entry): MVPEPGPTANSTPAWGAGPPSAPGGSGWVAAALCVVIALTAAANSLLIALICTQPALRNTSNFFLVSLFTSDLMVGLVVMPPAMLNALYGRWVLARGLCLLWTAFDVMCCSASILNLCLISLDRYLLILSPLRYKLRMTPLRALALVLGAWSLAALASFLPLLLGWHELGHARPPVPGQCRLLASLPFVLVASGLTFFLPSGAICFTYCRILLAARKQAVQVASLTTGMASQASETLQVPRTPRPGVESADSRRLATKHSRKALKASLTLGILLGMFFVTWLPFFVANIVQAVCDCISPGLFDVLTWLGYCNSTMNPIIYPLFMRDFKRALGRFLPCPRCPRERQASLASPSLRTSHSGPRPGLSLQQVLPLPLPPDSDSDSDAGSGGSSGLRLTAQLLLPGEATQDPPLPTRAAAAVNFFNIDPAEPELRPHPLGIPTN
# Chain of 5-hydroxytryptamine receptor 2A (P28223 whole entry): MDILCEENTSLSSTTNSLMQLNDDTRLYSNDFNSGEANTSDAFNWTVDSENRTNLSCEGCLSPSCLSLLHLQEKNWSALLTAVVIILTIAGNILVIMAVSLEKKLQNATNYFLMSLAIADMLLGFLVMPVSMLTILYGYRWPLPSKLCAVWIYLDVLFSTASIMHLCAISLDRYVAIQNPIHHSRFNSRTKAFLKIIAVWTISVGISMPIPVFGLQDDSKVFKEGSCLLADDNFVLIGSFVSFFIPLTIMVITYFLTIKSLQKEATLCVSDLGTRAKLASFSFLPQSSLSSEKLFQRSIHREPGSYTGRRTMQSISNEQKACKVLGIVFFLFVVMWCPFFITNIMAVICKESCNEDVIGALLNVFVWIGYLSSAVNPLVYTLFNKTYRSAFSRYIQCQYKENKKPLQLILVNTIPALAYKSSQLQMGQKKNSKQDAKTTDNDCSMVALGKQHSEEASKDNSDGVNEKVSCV
# Chain of D(2) dopamine receptor (P14416 whole entry): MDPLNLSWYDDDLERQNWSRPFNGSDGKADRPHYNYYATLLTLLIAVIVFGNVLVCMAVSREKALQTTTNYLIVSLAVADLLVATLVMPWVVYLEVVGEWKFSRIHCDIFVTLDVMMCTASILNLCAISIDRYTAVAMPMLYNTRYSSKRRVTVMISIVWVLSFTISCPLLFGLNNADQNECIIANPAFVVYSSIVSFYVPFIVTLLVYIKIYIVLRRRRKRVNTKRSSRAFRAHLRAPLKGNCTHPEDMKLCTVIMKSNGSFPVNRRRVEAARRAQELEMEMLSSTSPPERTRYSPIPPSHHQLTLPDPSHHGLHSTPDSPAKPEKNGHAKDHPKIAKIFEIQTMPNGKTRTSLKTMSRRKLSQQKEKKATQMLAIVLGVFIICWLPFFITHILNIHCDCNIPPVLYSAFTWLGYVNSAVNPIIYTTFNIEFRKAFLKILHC
# Chain of 5-hydroxytryptamine receptor 1D (P28221 whole entry): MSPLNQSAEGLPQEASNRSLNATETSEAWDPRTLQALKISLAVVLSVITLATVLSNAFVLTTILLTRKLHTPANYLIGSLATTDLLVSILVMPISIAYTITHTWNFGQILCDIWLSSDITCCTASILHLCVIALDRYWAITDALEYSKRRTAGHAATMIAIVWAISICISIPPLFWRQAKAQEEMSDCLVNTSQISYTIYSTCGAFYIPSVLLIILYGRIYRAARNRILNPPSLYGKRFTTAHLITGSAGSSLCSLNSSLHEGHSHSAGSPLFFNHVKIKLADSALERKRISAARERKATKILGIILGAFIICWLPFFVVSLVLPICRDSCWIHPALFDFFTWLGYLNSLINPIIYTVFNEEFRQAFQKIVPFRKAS
# Chain of 5-hydroxytryptamine receptor 7 (P34969 whole entry): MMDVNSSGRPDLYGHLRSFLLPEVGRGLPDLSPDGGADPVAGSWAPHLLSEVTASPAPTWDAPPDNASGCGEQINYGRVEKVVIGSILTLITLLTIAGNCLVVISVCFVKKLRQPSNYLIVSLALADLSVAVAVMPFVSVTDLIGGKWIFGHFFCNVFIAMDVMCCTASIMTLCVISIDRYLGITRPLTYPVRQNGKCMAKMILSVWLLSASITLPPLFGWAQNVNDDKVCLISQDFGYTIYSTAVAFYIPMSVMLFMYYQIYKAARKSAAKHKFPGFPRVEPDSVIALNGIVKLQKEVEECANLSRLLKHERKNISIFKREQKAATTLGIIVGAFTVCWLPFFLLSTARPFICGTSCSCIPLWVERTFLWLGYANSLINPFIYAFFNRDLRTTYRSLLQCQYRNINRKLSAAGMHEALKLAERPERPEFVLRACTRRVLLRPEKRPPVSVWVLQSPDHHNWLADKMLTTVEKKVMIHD
# Chain of D(3) dopamine receptor (P35462 whole entry): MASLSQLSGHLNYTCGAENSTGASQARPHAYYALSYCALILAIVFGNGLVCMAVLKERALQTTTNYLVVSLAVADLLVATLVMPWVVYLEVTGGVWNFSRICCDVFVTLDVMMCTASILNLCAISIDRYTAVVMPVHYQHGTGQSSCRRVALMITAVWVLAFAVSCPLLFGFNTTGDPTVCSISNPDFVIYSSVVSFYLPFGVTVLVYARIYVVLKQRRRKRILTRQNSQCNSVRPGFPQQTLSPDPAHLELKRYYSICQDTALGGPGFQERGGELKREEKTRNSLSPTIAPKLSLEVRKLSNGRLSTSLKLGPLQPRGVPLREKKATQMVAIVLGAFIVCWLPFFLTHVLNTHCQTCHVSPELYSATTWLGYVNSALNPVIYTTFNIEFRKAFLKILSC
# Chain of Cytochrome P450 2C9 (P11712 whole entry): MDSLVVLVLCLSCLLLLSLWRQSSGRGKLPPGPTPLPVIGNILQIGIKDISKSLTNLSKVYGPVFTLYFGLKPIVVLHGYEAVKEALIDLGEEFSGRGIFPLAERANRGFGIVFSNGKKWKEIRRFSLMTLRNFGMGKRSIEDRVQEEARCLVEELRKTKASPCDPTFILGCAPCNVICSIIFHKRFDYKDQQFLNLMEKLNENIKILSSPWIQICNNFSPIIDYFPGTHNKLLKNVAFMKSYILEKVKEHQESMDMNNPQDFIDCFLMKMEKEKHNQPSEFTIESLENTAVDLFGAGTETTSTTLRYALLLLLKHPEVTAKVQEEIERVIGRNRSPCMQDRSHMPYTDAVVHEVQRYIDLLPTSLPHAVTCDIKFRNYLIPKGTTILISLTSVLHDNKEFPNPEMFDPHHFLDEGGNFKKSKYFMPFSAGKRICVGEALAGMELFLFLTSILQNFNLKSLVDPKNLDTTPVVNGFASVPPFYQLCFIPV
# Chain of Cytochrome P450 2D6 (P10635 whole entry): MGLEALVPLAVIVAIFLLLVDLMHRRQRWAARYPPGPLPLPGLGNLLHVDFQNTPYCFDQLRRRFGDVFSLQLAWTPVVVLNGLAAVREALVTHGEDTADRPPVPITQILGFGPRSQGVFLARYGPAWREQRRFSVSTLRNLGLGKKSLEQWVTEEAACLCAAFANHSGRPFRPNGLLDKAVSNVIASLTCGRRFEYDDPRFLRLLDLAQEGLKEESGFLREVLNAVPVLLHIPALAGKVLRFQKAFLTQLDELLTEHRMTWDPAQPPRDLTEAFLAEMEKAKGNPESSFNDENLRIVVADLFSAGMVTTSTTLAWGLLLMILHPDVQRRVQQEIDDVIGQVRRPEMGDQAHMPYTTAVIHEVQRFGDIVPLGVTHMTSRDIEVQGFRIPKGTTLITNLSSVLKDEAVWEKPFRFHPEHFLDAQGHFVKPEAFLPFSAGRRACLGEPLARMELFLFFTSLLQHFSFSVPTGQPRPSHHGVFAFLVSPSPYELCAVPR
smiles,measurement,setting,value
COc1ccc(NS(=O)(=O)c2cccc(C#N)c2)cc1N1CCN(C)CC1,Ki,[1],0.0631 µM
COc1ccc(NS(=O)(=O)c2c(C)sc3ccc(Cl)cc23)cc1N1CCN(C)CC1,Ki,[1],0.00126 µM
same,Selectivity,Homo sapiens,> 300
COc1ccc(NS(=O)(=O)c2cc(I)ccc2C)cc1N1CCN(C)CC1,Ki,[1],0.001 µM
same,Selectivity,Homo sapiens,> 125
COc1ccc(NS(=O)(=O)c2cn(C)cn2)cc1N1CCN(C)CC1,Ki,[1],0.794 µM
CNc1cc(NS(=O)(=O)c2ccc(N)cc2)nc(NC)n1,Ki,[1],0.0501 µM
CNc1cc(NS(=O)(=O)c2ccc(N)cc2)cc(NC)n1,Ki,[1],0.0126 µM
COc1ccc(NS(=O)(=O)c2ccc([N+](=O)[O-])cc2)cc1N1CCN(C)CC1,Ki,[1],0.0794 µM
COc1ccc(NS(=O)(=O)c2c(F)c(Br)cc(F)c2Br)cc1N1CCN(C)CC1,Ki,[1],0.00316 µM
same,Selectivity,Homo sapiens,> 300
COc1ccc(NS(=O)(=O)c2sc3ccc(Cl)cc3c2C)cc1N1CCN(C)CC1,Ki,[2],0.501 µM
same,Ki,[3],0.794 µM
same,Ki,[4],0.2 µM
same,Ki,[5],2.51 µM
same,Ki,[6],1 µM
same,Ki,[7],0.251 µM
same,Ki,[8],1 µM
same,Ki,[9],3.16 µM
same,Ki,[10],3.16 µM
same,Ki,[11],2 µM
same,Ki,D(3) dopamine receptor,0.2 µM
same,Ki,D(2) dopamine receptor,0.794 µM
same,Ki,[12],0.501 µM
COc1ccc(NS(=O)(=O)c2cc(Cl)cc(Cl)c2)cc1N1CCN(C)CC1,Ki,[1],0.002 µM
same,Selectivity,Homo sapiens,> 100
COc1ccc(NS(=O)(=O)c2sc3ccc(Cl)cc3c2C)cc1N1CCNCC1,Ki,[3],0.794 µM
same,Ki,[4],0.251 µM
same,Ki,[5],> 10 µM
same,Ki,[6],> 2.51 µM
same,Ki,[7],> 1 µM
same,Ki,[8],> 3.98 µM
same,Ki,[13],2 µM
same,IC50,Cytochrome P450 1A2,66 µM
same,IC50,Cytochrome P450 2C19,26 µM
same,IC50,Cytochrome P450 2C9,> 100 µM
same,IC50,Cytochrome P450 2D6,32 µM
same,Ki,D(2) dopamine receptor,2.51 µM
same,Ki,[12],2 µM
COc1ccc(NS(=O)(=O)c2cccc(I)c2)cc1N1CCN(C)CC1,Ki,[1],0.000794 µM
same,Selectivity,Homo sapiens,> 200
COc1ccc(NS(=O)(=O)c2ccc(Br)cc2)cc1N1CCN(C)CC1,Ki,[2],0.251 µM
same,Ki,[3],0.398 µM
same,Ki,[4],0.251 µM
same,Ki,[5],1.58 µM
same,Ki,[6],1.26 µM
same,Ki,[7],0.316 µM
same,Ki,[8],0.631 µM
same,Ki,[9],2.51 µM
same,Ki,[10],2.51 µM
same,Ki,[1],0.00501 µM
same,Ki,[13],2.51 µM
same,IC50,Cytochrome P450 1A2,10 µM
same,IC50,Cytochrome P450 2C19,46 µM
same,IC50,Cytochrome P450 2C9,> 100 µM
same,IC50,Cytochrome P450 2D6,11 µM
same,IC50,Cytochrome P450 3A4,6 µM
same,Ki,D(3) dopamine receptor,0.794 µM
same,Ki,D(2) dopamine receptor,3.98 µM
same,Ki,[12],1 µM
COc1ccc(NS(=O)(=O)c2ccccc2)cc1N1CCN(C)CC1,Ki,[1],0.01 µM
same,Selectivity,Homo sapiens,80
COc1ccc(NS(=O)(=O)c2ccc3c(Cl)cccc3c2)cc1N1CCN(C)CC1,Ki,[1],0.000794 µM
same,Selectivity,Homo sapiens,> 250
